# Measured values taken from ChEMBL document CHEMBL1142148, “Antibiotic susceptibility profile of bifidobacteria as affected by oxgall, acid, and hydrogen peroxide stress” (2007).
# Tests used:
# Bifidobacterium animalis [1] = assay: Antimicrobial activity against Bifidobacterium animalis ATCC 27536; format: functional
# Method in brief: (§1)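 Broth microdilution in MRS plus 0.05% L-cysteine-HCl. Mid-log culture adjusted to OD650 0.1, giving about 2.5 × 10^4 to 5.0 × 10^4 CFU/well, then added to twofold serial dilutions of agent. Plates incubated anaerobically at 37°C for 18 h and read at OD650. MIC is the lowest concentration matching the uninoculated blank OD, taken as the median of four repeats.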
# Bifidobacterium bifidum [2] = assay: Antimicrobial activity against Bifidobacterium bifidum R0071; format: functional; method in brief: as §1
# Bifidobacterium bifidum [3] = assay: Antimicrobial activity against Bifidobacterium bifidum ATCC 15696; format: functional; method in brief: as §1
# Bifidobacterium bifidum [4] = assay: Antimicrobial activity against Bifidobacterium bifidum BB12; format: functional; method in brief: as §1
# Bifidobacterium breve [5] = assay: Antimicrobial activity against Bifidobacterium breve ATCC 15700; format: functional; method in brief: as §1
# [6] = Antimicrobial activity against Bifidobacterium infantis ATCC 15697; format: functional, Bifidobacterium longum subsp. infantis; conditions: Bifidobacterium longum; method in brief: as §1
# Bifidobacterium longum [7] = assay: Antimicrobial activity against Bifidobacterium longum ATCC 15708; format: functional; method in brief: as §1
# Bifidobacterium longum [8] = assay: Antimicrobial activity against Bifidobacterium longum R0175; format: functional; method in brief: as §1
# Bifidobacterium longum [9] = assay: Antimicrobial activity against Bifidobacterium longum P/N 601377; format: functional; method in brief: as §1
# [10] = test system: Bifidobacterium pseudolongum; assay: Antimicrobial activity against Bifidobacterium pseudolongum ATCC 25562; format: functional; method in brief: as §1
# [11] = test system: Bifidobacterium thermophilum; assay: Antimicrobial activity against Bifidobacterium thermophilum ATCC 25866; format: functional; method in brief: as §1
# Bifidobacterium breve [12] = assay: Antimicrobial activity against Bifidobacterium breve R0070; format: functional; method in brief: as §1
# Bifidobacterium animalis [13] = assay: Antimicrobial activity against 60 min 1 M HCl-stressed Bifidobacterium animalis ATCC 27536 after 18 hrs; format: functional
# Method in brief: (§2)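 Mid-log MRS culture pelleted and resuspended in MRS broth brought to pH 2.0 with 1 M HCl, held anaerobically at 37°C for 60 min, then subcultured in MRS (pH 6.5) for 24 h anaerobically before MIC testing by broth microdilution (as for unstressed cells). Table footnote gives 18 h anaerobic regrowth after the stress. MIC is the median of four repetitions.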
# Bifidobacterium bifidum [14] = assay: Antimicrobial activity against 60 min 1 M HCl-stressed Bifidobacterium bifidum R0071 after 18 hrs; format: functional; method in brief: as §2
# Bifidobacterium bifidum [15] = assay: Antimicrobial activity against 60 min 1 M HCl-stressed Bifidobacterium bifidum BB12 after 18 hrs; format: functional; method in brief: as §2
# Bifidobacterium breve [16] = assay: Antimicrobial activity against 60 min 1 M HCl-stressed Bifidobacterium breve ATCC 15700 after 18 hrs; format: functional; method in brief: as §2
# Bifidobacterium breve [17] = assay: Antimicrobial activity against 60 min 1 M HCl-stressed Bifidobacterium breve R0070 after 18 hrs; format: functional; method in brief: as §2
# [18] = Antimicrobial activity against 60 min 1 M HCl-stressed Bifidobacterium infantis ATCC 15697 after 18 hrs; format: functional, Bifidobacterium longum subsp. infantis; conditions: Bifidobacterium longum; method in brief: as §2
# Bifidobacterium longum [19] = assay: Antimicrobial activity against 60 min 1 M HCl-stressed Bifidobacterium longum ATCC 15707 after 18 hrs; format: functional; method in brief: as §2
# Bifidobacterium longum [20] = assay: Antimicrobial activity against 60 min 1 M HCl-stressed Bifidobacterium longum R0175 after 18 hrs; format: functional; method in brief: as §2
# Bifidobacterium longum [21] = assay: Antimicrobial activity against 60 min 1 M HCl-stressed Bifidobacterium longum P/N 601377 after 18 hrs; format: functional; method in brief: as §2
# [22] = test system: Bifidobacterium pseudolongum; assay: Antimicrobial activity against 60 min 1 M HCl-stressed Bifidobacterium pseudolongum ATCC 25562 after 18 hrs; format: functional; method in brief: as §2
# [23] = test system: Bifidobacterium thermophilum; assay: Antimicrobial activity against 60 min 1 M HCl-stressed Bifidobacterium thermophilum ATCC 25866 after 18 hrs; format: functional; method in brief: as §2
# Bifidobacterium animalis [24] = assay: Antimicrobial activity against 90 mins oxgall-stressed Bifidobacterium animalis ATCC 27536 after 18 hrs; format: functional
# Method in brief: (§3)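 Cells pelleted from mid-log MRS culture and resuspended in MRS (initial pH 6.5) with 0.3% (wt/vol) oxgall for 90 min anaerobically at 37°C. They were then regrown in MRS pH 6.5 for 24 h (footnote: 18 h) anaerobically and tested for MIC by the same broth microdilution assay. Median of four repetitions.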
# Bifidobacterium bifidum [25] = assay: Antimicrobial activity against 90 mins oxgall-stressed Bifidobacterium bifidum R0071 after 18 hrs; format: functional; method in brief: as §3
# Bifidobacterium bifidum [26] = assay: Antimicrobial activity against 90 mins oxgall-stressed Bifidobacterium bifidum ATCC 15696 after 18 hrs; format: functional; method in brief: as §3
# Bifidobacterium bifidum [27] = assay: Antimicrobial activity against 90 mins oxgall-stressed Bifidobacterium bifidum BB12 after 18 hrs; format: functional; method in brief: as §3
# Bifidobacterium breve [28] = assay: Antimicrobial activity against 90 mins oxgall-stressed Bifidobacterium breve ATCC 15700 after 18 hrs; format: functional; method in brief: as §3
# Bifidobacterium breve [29] = assay: Antimicrobial activity against 90 mins oxgall-stressed Bifidobacterium breve R0070 after 18 hrs; format: functional; method in brief: as §3
# [30] = Antimicrobial activity against 90 mins oxgall-stressed Bifidobacterium infantis ATCC 15697 after 18 hrs; format: functional, Bifidobacterium longum subsp. infantis; conditions: Bifidobacterium longum; method in brief: as §3
# Bifidobacterium longum [31] = assay: Antimicrobial activity against 90 mins oxgall-stressed Bifidobacterium longum ATCC 15707 after 18 hrs; format: functional; method in brief: as §3
# Bifidobacterium longum [32] = assay: Antimicrobial activity against 90 mins oxgall-stressed Bifidobacterium longum ATCC 15708 after 18 hrs; format: functional; method in brief: as §3
# Bifidobacterium longum [33] = assay: Antimicrobial activity against Bifidobacterium longum ATCC 15707; format: functional; method in brief: as §1
# Bifidobacterium longum [34] = assay: Antimicrobial activity against 90 mins oxgall-stressed Bifidobacterium longum R0175 after 18 hrs; format: functional; method in brief: as §3
# Bifidobacterium longum [35] = assay: Antimicrobial activity against 90 mins oxgall-stressed Bifidobacterium longum P/N 601377 after 18 hrs; format: functional; method in brief: as §3
# [36] = test system: Bifidobacterium pseudolongum; assay: Antimicrobial activity against 90 mins oxgall-stressed Bifidobacterium pseudolongum ATCC 25562 after 18 hrs; format: functional; method in brief: as §3
# [37] = test system: Bifidobacterium thermophilum; assay: Antimicrobial activity against 90 mins oxgall-stressed Bifidobacterium thermophilum ATCC 25866 after 18 hrs; format: functional; method in brief: as §3
# Bifidobacterium animalis [38] = assay: Antimicrobial activity against 90 mins hydrogen peroxide-stressed Bifidobacterium animalis ATCC 27536 after 18 hrs; format: functional
# Method in brief: (§4)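 Stress applied for 90 min at 37°C under anaerobic conditions, using MRS (initial pH 6.5) containing H2O2 at each strain's own inhibitory concentration. The H2O2 level was set beforehand by microplate tolerance testing. Challenged cells were regrown in MRS for 24 h (footnote: 18 h) before MIC testing by broth microdilution. Median of four repetitions.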
# Bifidobacterium bifidum [39] = assay: Antimicrobial activity against 90 mins hydrogen peroxide-stressed Bifidobacterium bifidum R0071 after 18 hrs; format: functional; method in brief: as §4
# Bifidobacterium bifidum [40] = assay: Antimicrobial activity against 90 mins hydrogen peroxide-stressed Bifidobacterium bifidum BB12 after 18 hrs; format: functional; method in brief: as §4
# Bifidobacterium breve [41] = assay: Antimicrobial activity against 90 mins hydrogen peroxide-stressed Bifidobacterium breve ATCC 15700 after 18 hrs; format: functional; method in brief: as §4
# Bifidobacterium breve [42] = assay: Antimicrobial activity against 90 mins hydrogen peroxide-stressed Bifidobacterium breve R0070 after 18 hrs; format: functional; method in brief: as §4
# Bifidobacterium longum [43] = assay: Antimicrobial activity against 90 mins hydrogen peroxide-stressed Bifidobacterium longum ATCC 15707 after 18 hrs; format: functional; method in brief: as §4
# Bifidobacterium longum [44] = assay: Antimicrobial activity against 90 mins hydrogen peroxide-stressed Bifidobacterium longum ATCC 15708 after 18 hrs; format: functional; method in brief: as §4
# Bifidobacterium longum [45] = assay: Antimicrobial activity against 90 mins hydrogen peroxide-stressed Bifidobacterium longum R0175 after 18 hrs; format: functional; method in brief: as §4
# Bifidobacterium longum [46] = assay: Antimicrobial activity against 90 mins hydrogen peroxide-stressed Bifidobacterium longum P/N 601377 after 18 hrs; format: functional; method in brief: as §4
# [47] = test system: Bifidobacterium thermophilum; assay: Antimicrobial activity against 90 mins hydrogen peroxide-stressed Bifidobacterium thermophilum ATCC 25866 after 18 hrs; format: functional; method in brief: as §4
smiles,measurement,setting,value
CN[C@H](CC(C)C)C(=O)N[C@H]1C(=O)N[C@@H](CC(N)=O)C(=O)N[C@H]2C(=O)N[C@H]3C(=O)N[C@H](C(=O)N[C@H](C(=O)O)c4cc(O)cc(O)c4-c4cc3ccc4O)[C@H](O)c3ccc(c(Cl)c3)Oc3cc2cc(c3O[C@@H]2O[C@H](CO)[C@@H](O)[C@H](O)[C@H]2O[C@H]2C[C@](C)(N)[C@H](O)[C@H](C)O2)Oc2ccc(cc2Cl)[C@H]1O [VANCOMYCIN],MIC,Bifidobacterium animalis [1],500 µg/mL
same,MIC,Bifidobacterium bifidum [2],500 µg/mL
same,MIC,Bifidobacterium bifidum [3],> 500 µg/mL
same,MIC,Bifidobacterium bifidum [4],> 500 µg/mL
same,MIC,Bifidobacterium breve [5],> 500 µg/mL
same,MIC,[6],> 500 µg/mL
same,MIC,Bifidobacterium longum [7],500 µg/mL
same,MIC,Bifidobacterium longum [8],500 µg/mL
same,MIC,Bifidobacterium longum [9],> 500 µg/mL
same,MIC,[10],> 500 µg/mL
same,MIC,[11],> 500 µg/mL
same,MIC,Bifidobacterium breve [12],500 µg/mL
same,MIC,Bifidobacterium animalis [13],> 500 µg/mL
same,MIC,Bifidobacterium bifidum [14],> 500 µg/mL
same,MIC,Bifidobacterium bifidum [15],> 500 µg/mL
same,MIC,Bifidobacterium breve [16],> 500 µg/mL
same,MIC,Bifidobacterium breve [17],> 500 µg/mL
same,MIC,[18],0.98 µg/mL
same,MIC,Bifidobacterium longum [19],> 500 µg/mL
same,MIC,Bifidobacterium longum [20],0.98 µg/mL
same,MIC,Bifidobacterium longum [21],> 500 µg/mL
same,MIC,[22],0.98 µg/mL
same,MIC,[23],> 500 µg/mL
same,MIC,Bifidobacterium animalis [24],1.9 µg/mL
same,MIC,Bifidobacterium bifidum [25],> 500 µg/mL
same,MIC,Bifidobacterium bifidum [26],> 500 µg/mL
same,MIC,Bifidobacterium bifidum [27],> 500 µg/mL
same,MIC,Bifidobacterium breve [28],> 500 µg/mL
same,MIC,Bifidobacterium breve [29],> 500 µg/mL
same,MIC,[30],0.98 µg/mL
same,MIC,Bifidobacterium longum [31],> 500 µg/mL
same,MIC,Bifidobacterium longum [32],0.98 µg/mL
same,MIC,Bifidobacterium longum [33],500 µg/mL
same,MIC,Bifidobacterium longum [34],> 500 µg/mL
same,MIC,Bifidobacterium longum [35],> 500 µg/mL
same,MIC,[36],0.98 µg/mL
same,MIC,[37],> 500 µg/mL
same,MIC,Bifidobacterium animalis [38],> 500 µg/mL
same,MIC,Bifidobacterium bifidum [39],> 500 µg/mL
same,MIC,Bifidobacterium bifidum [40],> 500 µg/mL
same,MIC,Bifidobacterium breve [41],> 500 µg/mL
same,MIC,Bifidobacterium breve [42],> 500 µg/mL
same,MIC,Bifidobacterium longum [43],> 500 µg/mL
same,MIC,Bifidobacterium longum [44],> 500 µg/mL
same,MIC,Bifidobacterium longum [45],> 500 µg/mL
same,MIC,Bifidobacterium longum [46],> 500 µg/mL
same,MIC,[47],> 500 µg/mL
